# Reference: paper PMC2532710 (Nucleic Acids Research, 2008)
# Values joined by “and” are separate entries in the source; they are usually repeats but may differ in a detail not shown here. Equal values may be shown once.
# Key:
# [1] = test system: replication fork substrates; conditions: ref K. Kepple, Ph.D. Thesis, 2006; cited from earlier work
# flayed duplex molecule = assay: 2-AP fluorescence quenching, flayed duplex; format: binding
# Summary of the method: (§1)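 Substrates were annealed from oligos (boiled 5 min, slow-cooled), gel-purified on native 12% PAGE and quantified spectrophotometrically. After ≥10 min equilibration, emission was read at 330–430 nm (excitation 315 nm). Adenine-substituted spectra were subtracted, and fold decrease at 370 nm was taken versus no peptide.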
# [2] = test system: replication fork substrate; assay: 2-AP fluorescence quenching, replication fork; format: binding
# Summary of the method: as §1
# Flayed fork = assay: 2-AP titration Kd, flayed fork; format: binding; conditions: Kd ratio, n = 1
# Summary of the method: (§2)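 Each substrate carried 2-AP at strand 4, position 2 and was used at 0.1 μM in 20 mM Tris-HCl pH 7.8, 25 mM NaCl, 1 mM EDTA, 1.6% DMSO at 24°C. Peptide dimer added in 2-fold steps from 0.003125 μM, 3 min each. Excitation 315 nm, emission 330–430 nm. Adenine background subtracted, 365–375 nm averaged. Fc fitted by least squares to pooled 2–3 dilution series. Value given as Kd relative to HJ Kd.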
# Complete fork = assay: 2-AP titration Kd, complete fork; format: binding; conditions: Kd ratio, n = 1
# Summary of the method: as §2
# RuvABC complex = conditions: cited from earlier work
# [3] = test system: fork substrate with only the leading strand; assay: 2-AP fluorescence quenching, leading strand fork; format: binding
# Summary of the method: as §1
# [4] = test system: RecG binding to HJ substrate; conditions: cited from earlier work
# protein-free HJ DNA [5] = assay: peptide/RecG band shift assay on HJ; format: binding; conditions: read-out: dissociation constant (Kd) by band shift assay; peptide dimer, HJ
# RecG helicase = conditions: cited from earlier work
# Holliday junction = assay: 2-AP titration Kd, Holliday junction; format: binding; conditions: Kd ratio, n = 1
# Summary of the method: as §2
# Oligo = assay: 2-AP titration Kd, oligo; format: binding; conditions: Kd ratio, n = 1
# Summary of the method: as §2
# [6] = test system: RecG binding to HJ substrate; assay: RecG/; parameters: species or system Escherichia coli
# human RAD54 protein = conditions: cited from earlier work
# linear dsDNA = conditions: cited from earlier work
# RecG/HJ complex = assay: displacement of RecG from HJ DNA; format: binding, Escherichia coli; conditions: 0.1 μM (WRWYCR)2
# HJ substrate [7] = assay: dissociation from HJ; format: binding
# HJ substrate [8] = assay: 2-AP fluorescence quenching, HJ substrate; format: binding
# Summary of the method: as §1
# protein-free HJ DNA [9] = conditions: cited from earlier work
# [10] = test system: 1AP1 oligonucleotide alone (ssDNA); assay: 2-AP fluorescence quenching, single oligonucleotide; format: binding
# [11] = test system: central thymine bases of HJ; conditions: bound to HJ; cited from earlier work
substance,measurement,setting,value
(WRWYCR)2 (disulfide),binding to replication forks by band shift,[1],unable to detect binding
same,fold decrease in 2-AP fluorescence at 370 nm,"flayed duplex molecule; Flayed-1AP1 (central base), 1.6 μM dimer, 8:1",1.3 fold
same,fold decrease in 2-AP fluorescence at 370 nm,"flayed duplex molecule; Flayed-4AP1 (central base), 0.8 μM dimer, 4:1",1.2 fold
same,2-AP quenching,"flayed duplex molecule; Flayed-4AP1, 4AP2 and 4AP3, compared with leading strand fork",even less sensitive to quenching
same,fold decrease in 2-AP fluorescence at 370 nm,"flayed duplex molecule; Flayed-4AP2 (central base), 0.05 μM dimer, 0.25:1",1.0 fold
same,fold decrease in 2-AP fluorescence at 370 nm,"flayed duplex molecule; Flayed-4AP2 (central base), 0.8 μM dimer, 4:1",1.3 fold
same,fold decrease in 2-AP fluorescence at 370 nm,"flayed duplex molecule; Flayed-4AP3, 0.05 μM dimer, 0.25:1",1.0 fold
same,fold decrease in 2-AP fluorescence at 370 nm,"flayed duplex molecule; Flayed-4AP3, 0.8 μM dimer, 4:1",1.2 fold
same,fold decrease in 2-AP fluorescence at 370 nm,"flayed duplex molecule; Flayed-4AP3, 1.6 μM dimer, 8:1",1.3 fold
same,fold decrease in 2-AP fluorescence at 370 nm,"flayed duplex molecule; Flayed-4AP4, 0.05 μM dimer, 0.25:1",1.0 fold
same,fold decrease in 2-AP fluorescence at 370 nm,"flayed duplex molecule; Flayed-4AP4, 0.2 μM dimer, 1:1",1.0 fold
same,fold decrease in 2-AP fluorescence at 370 nm,"flayed duplex molecule; Flayed-4AP4, 1.6 μM dimer, 8:1",1.2 fold
same,2-AP quenching,flayed duplex molecule; Flayed-4AP4 and Flayed-1AP1,only weakly quenched
same,fold decrease in 2-AP fluorescence at 370 nm,"[2]; Fork-1AP1 (central base), 0.05 μM dimer, 0.25:1",1.0 fold
same,fold decrease in 2-AP fluorescence at 370 nm,"[2]; Fork-1AP1 (central base), 0.2 μM dimer, 1:1",1.0 fold
same,fold decrease in 2-AP fluorescence at 370 nm,"[2]; Fork-1AP1 (central base), 0.8 μM dimer, 4:1",1.2 fold
same,fold decrease in 2-AP fluorescence at 370 nm,"[2]; Fork-3AP2, 0.2 μM dimer, 1:1",1.0 fold
same,fold decrease in 2-AP fluorescence at 370 nm,"[2]; Fork-3AP2, 1.6 μM dimer, 8:1",1.2 fold
same,fold decrease in 2-AP fluorescence at 370 nm,"[2]; Fork-4AP1 (central base), 0.05 μM dimer, 0.25:1",1.0 fold
same,fold decrease in 2-AP fluorescence at 370 nm,"[2]; Fork-4AP1 (central base), 1.6 μM dimer, 8:1",1.7 fold
same,fold decrease in 2-AP fluorescence at 370 nm,"[2]; Fork-4AP2 (central base), 0.05 μM dimer, 0.25:1",1.0 fold
same,fold decrease in 2-AP fluorescence at 370 nm,"[2]; Fork-4AP2 (central base), 0.2 μM dimer, 1:1",1.0 fold
same,fold decrease in 2-AP fluorescence at 370 nm,"[2]; Fork-4AP3, 0.05 μM dimer, 0.25:1",1.0 fold
same,fold decrease in 2-AP fluorescence at 370 nm,"[2]; Fork-4AP3, 0.2 μM dimer, 1:1",1.0 fold
same,fold decrease in 2-AP fluorescence at 370 nm,"[2]; Fork-4AP3, 0.8 μM dimer, 4:1",1.2 fold
same,fold decrease in 2-AP fluorescence at 370 nm,"[2]; Fork-4AP4, 0.05 μM dimer, 0.25:1",1.0 fold
same,fold decrease in 2-AP fluorescence at 370 nm,"[2]; Fork-4AP4, 0.2 μM dimer, 1:1",1.0 fold
same,fold decrease in 2-AP fluorescence at 370 nm,"[2]; Fork-4AP4, 0.8 μM dimer, 4:1",1.0 fold
same,fold decrease in 2-AP fluorescence at 370 nm,"[2]; Fork-4AP4, 1.6 μM dimer, 8:1",1.2 fold
same,Fold reduced versus HJ,Flayed fork,43.9
same,Fold reduced versus HJ,Complete fork,4.4
same,inhibition of HJ resolution by RuvABC,RuvABC complex,inhibit
same,IC50,"RuvABC complex; read-out: IC50, RuvABC",~50 nM
same,fold decrease in 2-AP fluorescence at 370 nm,"[3]; Lead-1AP1 (central base), 0.05 μM dimer, 0.25:1",1.0 fold
same,fold decrease in 2-AP fluorescence at 370 nm,"[3]; Lead-1AP1 (central base), 1.6 μM dimer, 8:1",1.3 fold
same,fold decrease in 2-AP fluorescence at 370 nm,"[3]; Lead-4AP1 (central base), 0.05 μM dimer, 0.25:1",1.0 fold
same,fold decrease in 2-AP fluorescence at 370 nm,"[3]; Lead-4AP1 (central base), 0.8 μM dimer, 4:1",1.3 fold
same,fold decrease in 2-AP fluorescence at 370 nm,"[3]; Lead-4AP1 (central base), 1.6 μM dimer, 8:1",1.7 fold
same,2-AP quenching,"[3]; Lead-4AP1, Lead-4AP2 and Lead-4AP3",all quenched by the peptide
same,fold decrease in 2-AP fluorescence at 370 nm,"[3]; Lead-4AP2 (central base), 0.05 μM dimer, 0.25:1",1.0 fold
same,fold decrease in 2-AP fluorescence at 370 nm,"[3]; Lead-4AP2 (central base), 0.8 μM dimer, 4:1",1.2 fold
same,fold decrease in 2-AP fluorescence at 370 nm,"[3]; Lead-4AP3, 0.05 μM dimer, 0.25:1",1.0 fold
same,fold decrease in 2-AP fluorescence at 370 nm,"[3]; Lead-4AP3, 0.8 μM dimer, 4:1",1.2 fold
same,fold decrease in 2-AP fluorescence at 370 nm,"[3]; Lead-4AP4, 0.2 μM dimer, 1:1",1.0 fold
same,fold decrease in 2-AP fluorescence at 370 nm,"[3]; Lead-4AP4, 1.6 μM dimer, 8:1",1.2 fold
same,2-AP quenching,[3]; Lead-4AP4 and Lead-1AP1,less sensitive
same,complexes formed when peptide and RecG are added together to HJ,[4],mostly peptide–HJ complexes
same,Kd,protein-free HJ DNA [5],12.5 nM
same,inhibition of unwinding of branched DNA substrates by RecG,RecG helicase,inhibit unwinding of branched DNA substrates
same,inhibition of RecG by fork type,RecG helicase; fork with only lagging vs only leading strand,inhibits RecG most on a fork substrate with only the lagging strand and least on a fork substrate with only the leading strand
same,Fold reduced versus HJ,Holliday junction,1
same,Fold reduced versus HJ,Oligo,51.1
same,mechanism of inhibition of RecG,[6],competitive mechanism
same,inhibition of RecG binding to HJ,"[6]; 0.02 μM RecG, 0.025 μM peptide dimer, 2 nM HJ",strongly inhibited
same,inhibition of RecG binding to HJ,"[6]; 0.02 μM RecG, 0.1 μM peptide, 2 nM HJ",almost completely inhibited
same,inhibition of RecG binding to HJ,"[6]; 0.2 μM RecG, 0.025 μM peptide",only weak inhibition
same,"inhibition of RecG–DNA complexes, order of addition","[6]; data not shown, Saha and Segall, unpublished data",occurs whether the peptide is added to DNA 10 min before or after RecG
same,inhibition of D-loop unwinding activity,human RAD54 protein,inhibit the D-loop unwinding activity
same,interaction with linear dsDNA,linear dsDNA,not with linear dsDNA
same,binding to dsDNA,linear dsDNA; high concentrations,binds to dsDNA nonspecifically at high concentrations
same,disappearance of band with two RecG monomers per HJ,RecG/HJ complex,takes far longer to disappear
same,time for half of bound peptide to dissociate,"HJ substrate [7]; 0.015 μM (WRWYCR)2, 1 nM labeled HJ, 0.2 μM unlabeled HJ (200X), 4°C",More than an hour
same,dissociation slower than RecG,"HJ substrate [7]; peptide vs RecG, from HJ",about 2 X
same,quenching of four central 2-AP bases,HJ substrate [8]; 4-fold excess of peptide dimer over substrate,at least 1.6 fold
same,fold decrease in 2-AP fluorescence at 370 nm,"HJ substrate [8]; HJ-1AP1 (central base), 0.2 μM dimer, 1:1",1.2 fold
same,fold decrease in 2-AP fluorescence at 370 nm,"HJ substrate [8]; HJ-1AP1 (central base), 0.8 μM dimer, 4:1",1.6 fold
same,fold decrease in 2-AP fluorescence at 370 nm,"HJ substrate [8]; HJ-1AP1 (central base), 1.6 μM dimer, 8:1",1.8 fold
same,fold decrease in 2-AP fluorescence at 370 nm,"HJ substrate [8]; HJ-3AP1 (central base), 0.2 μM dimer, 1:1",1.3 fold
same,fold decrease in 2-AP fluorescence at 370 nm,"HJ substrate [8]; HJ-3AP1 (central base), 0.8 μM dimer, 4:1",2.0 fold
same,fold decrease in 2-AP fluorescence at 370 nm,"HJ substrate [8]; HJ-3AP1 (central base), 1.6 μM dimer, 8:1",2.2 fold
same,fold decrease in 2-AP fluorescence at 370 nm,"HJ substrate [8]; HJ-3AP2, 0.2 μM dimer, 1:1",1.0 fold
same,fold decrease in 2-AP fluorescence at 370 nm,"HJ substrate [8]; HJ-4AP1 (central base), 0.2 μM dimer, 1:1",1.2 fold
same,fold decrease in 2-AP fluorescence at 370 nm,"HJ substrate [8]; HJ-4AP1 (central base), 0.8 μM dimer, 4:1",1.9 fold
same,fold decrease in 2-AP fluorescence at 370 nm,"HJ substrate [8]; HJ-4AP1 (central base), 1.6 μM dimer, 8:1",1.8 fold
same,fold decrease in 2-AP fluorescence at 370 nm,"HJ substrate [8]; HJ-4AP2 (central base), 0.05 μM dimer, 0.25:1",1.0 fold
same,fold decrease in 2-AP fluorescence at 370 nm,"HJ substrate [8]; HJ-4AP2 (central base), 0.2 μM dimer, 1:1",1.2 fold
same,fold decrease in 2-AP fluorescence at 370 nm,"HJ substrate [8]; HJ-4AP2 (central base), 0.8 μM dimer, 4:1",2 fold and 2.0 fold
same,fold decrease in 2-AP fluorescence at 370 nm,"HJ substrate [8]; HJ-4AP2 (central base), 1.6 μM dimer, 8:1",2.2 fold
same,fold decrease in 2-AP fluorescence at 370 nm,"HJ substrate [8]; HJ-4AP3, 0.05 μM dimer, 0.25:1",1.0 fold
same,fold decrease in 2-AP fluorescence at 370 nm,"HJ substrate [8]; HJ-4AP3, 0.2 μM dimer, 1:1",1.2 fold
same,fold decrease in 2-AP fluorescence at 370 nm,"HJ substrate [8]; HJ-4AP4, 0.05 μM dimer, 0.25:1",1.0 fold
same,fold decrease in 2-AP fluorescence at 370 nm,"HJ substrate [8]; HJ-4AP4, 0.2 μM dimer, 1:1",1.0 fold
same,fold decrease in 2-AP fluorescence at 370 nm,"HJ substrate [8]; HJ-4AP4, 0.8 μM dimer, 4:1",1.2 fold
same,fold decrease in 2-AP fluorescence at 370 nm,"HJ substrate [8]; HJ-4AP4, 1.6 μM dimer, 8:1",1.2 fold
same,quenching of 2-AP in the center of HJ and replication forks,HJ substrate [8]; center of both HJ and replication forks,quench the fluorescence of 2-AP bases
same,"quenching of central bases, preliminary set","HJ substrate [8]; the eighth central base, Boldt and Segall, unpublished data, preliminary",1.6 X
same,binding to free HJ DNA,protein-free HJ DNA [9],bind specifically to free HJ DNA
same,effect of Mg^2+ or spermidine on HJ binding,protein-free HJ DNA [9],strongly inhibited
same,2-AP quenching,"[10]; 8-fold molar excess of peptide, data not shown",no significant quenching
same,2-AP quenching,[10]; 16-fold peptide excess,Quenching begins
same,2-AP quenching,[10]; 32-fold excess,increases
same,increase in KMnO4 sensitivity of central thymine bases,[11],~2 fold
